Measurements from article PMC8163102 (Angewandte Chemie (International ed. in English), 2020).

Legend:
[1] = test system: immortalized macrophages; assay: Probe activation in cells by flow cytometry; type: cell-based; details: E64d pretreatment; Fig. S4
[2] = test system: 4T1 murine breast cancer lysates; assay: Cleavage of ACC peptide substrates in tumor lysate; type: biochemical, mouse; details: E64 10 μM preincubation, 4T1 lysate, acidic pH; Fig. 1D
How it was run: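 ACC-reporter peptide substrates were added to 4T1 murine breast cancer lysate at acidic pH, with or without prior preincubation with the cysteine cathepsin inhibitor E64 (10 μM). Cleavage velocity was plotted as mean ± SD, n=3.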

SMILES	Effect of inhibitor pretreatment on labelling of cells by probe 5 [1]	Effect of preincubation with the inhibitor on cleavage of ACC substrates 1-3 [2]
CCOC(=O)[C@H]1O[C@@H]1C(=O)N[C@@H](CC(C)C)C(=O)NCCC(C)C [E64d]	strongly diminished labelling	
CC(C)C[C@H](NC(=O)[C@H]1O[C@@H]1C(=O)O)C(=O)NCCCCN=C(N)N [E64]		fully abrogated cleavage
